Results published in ChEMBL document CHEMBL1122488, “synthesis and antitumor activity of 2-deoxyribofuranosides of 3-deazaguanine” (1983).
One block for each molecule: values may come before it.

How the values were obtained:
Assay type in all cases: functional
L1210 = experiment: Effective dose that produced 50% inhibition of L1210 Leukemia cell growth in culture; settings: Mus musculus, read-out: ED50 (the source's name)
Procedure, shortened: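 The value is the drug concentration in the culture medium that gave 50% inhibition of L1210 leukemia cell growth, relative to untreated controls, after a 48-h incubation. Results are mean ± standard error.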

Mus musculus [1] = experiment: Tumor weight on day 17 of C3H mammary adenocarcinoma 16/C in B6C3F1 female mice at 80 mg/kg by subcutaneous administration; settings: route intraperitoneal, in the assay text read “intraperitoneal administration” for “subcutaneous administration”
Procedure, shortened: (§1)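 C3H mammary adenocarcinoma 16/C, lung-passed in C3H female mice. Freshly harvested 2- to 4-mm3 fragments were implanted subcutaneously into 18- to 20-g B6C3F1 females on day 0, and the mice were randomized the next day. Drugs were dissolved in 0.2 M phosphate buffer and given ip once daily on days 1-9; controls received 0.2 mL buffer. Tumor weight was estimated from caliper length and width by […].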

Mus musculus [2] = experiment: Percentage growth inhibition of mammary adenocarcinoma 16/C in B6C3F1 female mice at 40 mg/kg dose […]; settings: sc; procedure, shortened: as §1
Mus musculus [3] = experiment: Percentage growth inhibition of mammary adenocarcinoma 16/C in B6C3F1 female mice at 80 mg/kg dose […]; settings: sc; procedure, shortened: as §1
Mus musculus [4] = experiment: Change in weight on day 9 of mammary adenocarcinoma 16/C in B6C3F1 female mice at 40 mg/kg […]; procedure, shortened: as §1
Mus musculus [5] = experiment: Change in weight on day 9 of mammary adenocarcinoma 16/C in B6C3F1 female mice at 80 mg/kg […]; procedure, shortened: as §1
Mus musculus [6] = experiment: Animals with palpable tumors on day 17 at 40 mg/kg by subcutaneous administration in B6C3F1 female mice; 6/6; settings: route intraperitoneal, in the assay text read “intraperitoneal administration” for “subcutaneous administration”; procedure, shortened: as §1
Mus musculus [7] = experiment: Animals with palpable tumors on day 17 at 80 mg/kg by subcutaneous administration in B6C3F1 female mice; 6/6; settings: route intraperitoneal, in the assay text read “intraperitoneal administration” for “subcutaneous administration”; procedure, shortened: as §1
Mus musculus [8] = experiment: Tumor weight on day 17 of C3H mammary adenocarcinoma 16/C in B6C3F1 female mice at 40 mg/kg […]; procedure, shortened: as §1
Mus musculus [9] = experiment: Percentage growth inhibition of mammary adenocarcinoma 16/C in B6C3F1 female mice at the dose of 100 mg/kg by subcutaneous administration; settings: ip, in the assay text read “intraperitoneal administration” for “subcutaneous administration”; procedure, shortened: as §1
Mus musculus [10] = experiment: Tumor weight of C3H mammary adenocarcinoma 16/C in B6C3F1 female mice at 100 mg/kg by subcutaneous administration on day 17; settings: route intraperitoneal, in the assay text read “intraperitoneal administration” for “subcutaneous administration”; procedure, shortened: as §1
Mus musculus [11] = experiment: Tumor weight of C3H mammary adenocarcinoma 16/C in B6C3F1 female mice at 50 mg/kg by subcutaneous administration on day 17; settings: route intraperitoneal, in the assay text read “intraperitoneal administration” for “subcutaneous administration”; procedure, shortened: as §1
Mus musculus [12] = experiment: Change in weight of mammary adenocarcinoma 16/C in B6C3F1 female mice at 100 mg/kg […] on day 9; procedure, shortened: as §1
Mus musculus [13] = experiment: Change in weight of mammary adenocarcinoma 16/C in B6C3F1 female mice at 50 mg/kg […] on day 9; procedure, shortened: as §1
Mus musculus [14] = experiment: Animals with palpable tumors on day 17 at the dose of 100 mg/kg by […] in 6 B6C3F1 female mice; 6/6 animals were with palpable tumors.; procedure, shortened: as §1
Mus musculus [15] = experiment: Animals with palpable tumors on day 17 at the dose of 50 mg/kg by […] in 6 B6C3F1 female mice; 6/6 animals were with palpable tumors.; procedure, shortened: as §1
Mus musculus [16] = experiment: Percentage growth inhibition of mammary adenocarcinoma 16/C in B6C3F1 female mice at the dose of 50 mg/kg by subcutaneous administration; settings: ip, in the assay text read “intraperitoneal administration” for “subcutaneous administration”; procedure, shortened: as §1
Mus musculus [17] = species on record: Mus musculus; experiment: Percentage growth inhibition of mammary adenocarcinoma 16/C in B6C3F1 female mice; procedure, shortened: as §1
Mus musculus [18] = experiment: Tumor weight of C3H mammary adenocarcinoma 16/C in B6C3F1 female mice at 80 mg/kg by subcutaneous administration on day 17; settings: route intraperitoneal, in the assay text read “intraperitoneal administration” for “subcutaneous administration”; procedure, shortened: as §1
Mus musculus [19] = experiment: Change in weight of mammary adenocarcinoma 16/C in B6C3F1 female mice by subcutaneous administration on day 9; procedure, shortened: as §1
Mus musculus [20] = experiment: Animals with palpable tumors on day 17 after subcutaneous administration in 6 B6C3F1 female mice; 5/6 animals were with palpable tumors.; settings: in the assay text read “intraperitoneal administration” for “subcutaneous administration”; procedure, shortened: as §1

SMILES: Nc1cc2c(ncn2[C@H]2C[C@H](O)[C@@H](CO)O2)c(O)n1
EC50 (L1210): 9 µM
Tumor weight (Mus musculus [1]): 1.09 g
inhibition in vivo at 40 mg/kg (Mus musculus [2]): 25%
inhibition in vivo at 80 mg/kg (Mus musculus [3]): 69.7%
Delta weight (Mus musculus [4]): 0.58
Delta weight (Mus musculus [5]): 1.2
Animals with palpable tumor (Mus musculus [6]): 6
Animals with palpable tumor (Mus musculus [7]): 6
Tumor weight (Mus musculus [8]): 2.7 g

SMILES: Nc1cc2ncn([C@H]3C[C@H](O)[C@@H](CO)O3)c2c(O)n1
EC50 (L1210): 950 µM
inhibition in vivo at 100 mg/kg (Mus musculus [9]): 2.8%
Tumor weight (Mus musculus [10]): 3.5 g
Tumor weight (Mus musculus [11]): 2.95 g
Delta weight (Mus musculus [12]): 0.95
Delta weight (Mus musculus [13]): 0.72
Animals with palpable tumor (Mus musculus [14]): 6
Animals with palpable tumor (Mus musculus [15]): 6
inhibition in vivo at 50 mg/kg (Mus musculus [16]): 18.1%

SMILES: Nc1cc2[nH]cnc2c(=O)[nH]1 [DEZAGUANINE]
EC50 (L1210): 11 µM
Inhibition (Mus musculus [17]): 93.1%
Tumor weight (Mus musculus [18]): 0.25 g
Delta weight (Mus musculus [19]): 0.06
Animals with palpable tumor (Mus musculus [20]): 5

Next, values leading:

EC50 (L1210): 7 µM
SMILES: Nc1cc2c(ncn2[C@@H]2O[C@H](CO)[C@@H](O)[C@H]2O)c(=O)[nH]1

EC50 (L1210): 750 µM
SMILES: Nc1cc2ncn([C@@H]3O[C@H](CO)[C@@H](O)[C@H]3O)c2c(=O)[nH]1
